Reference: ChEMBL document CHEMBL1124600, “Synthesis and biological properties of purine and pyrimidine 5'-deoxy-5'-(dihydroxyphosphinyl)-beta-D-ribofuranosyl analogues of AMP, GMP, IMP, and CMP” (J Med Chem, 1989)
Active and inactive are the calls of the source. The rule behind the calls is not given here.

Columns and labels:
unidentified adenovirus [1] = assay: Antiviral activity at 100 uM determined in a culture of Adenovirus type 2; IA = inactive; assay type: functional, organism-based
Influenza A virus [2] = assay: Antiviral activity at 10-30 uM determined in a culture of Influenza A; IA = inactive; assay type: functional, organism-based; settings: unidentified influenza virus
Enterovirus [3] = assay: Antiviral activity at 100 uM determined in a culture of Rhinovirus type 1-A; IA = inactive; assay type: functional, organism-based
Human alphaherpesvirus 2 [4] = assay: Antiviral activity at 1-3 uM determined in a culture of Herpes simplex virus type 2; IA = inactive; assay type: functional, organism-based
Human respirovirus 3 = assay: Antiviral activity at 10-30 uM determined in a culture of Parainfluenza virus type 3; IA = inactive; assay type: functional, organism-based
Visna-maedi virus [5] = assay: Antiviral activity at 1-3 uM determined in a culture of Visna virus; IA = inactive; assay type: functional, organism-based
Influenza A virus [6] = assay: Antiviral activity at <=320 uM determined in a culture of Influenza A; IA = inactive; assay type: functional, organism-based; settings: unidentified influenza virus
unidentified adenovirus [7] = assay: Antiviral activity at <=320 uM determined in a culture of Adenovirus type 2; IA = inactive; assay type: functional, organism-based
LoVo = assay: Antitumor activity at <=100 uM determined in a 3-5 days culture of LOVO/L (human colon carcinoma); NA = no activity was shown; assay type: functional, cell-based
How it was run: (§1)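 Wells seeded at (5–10) × 10³ cells with compound at 0.1–100 μM, triplicate wells, 37 °C. L1210 and WI-L2 ran 3 days, CCRF-CEM 4 days, Lovo/L 5 days. MTT was then added for 2 h and formazan dissolved in 2-propanol/0.04 M HCl before absorbance reading. ID50 is the concentration giving 50% of control growth.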

L1210 = assay: Antitumor activity at <=100 uM determined in a 3-5 days culture of L1210 murine leukemia; NA = no activity was shown; assay type: functional, cell-based; settings: Mus musculus; how it was run: as §1
Visna-maedi virus [8] = assay: Antiviral activity at <=320 uM determined in a culture of Visna virus; IA = inactive; assay type: functional, organism-based
Enterovirus [9] = assay: Antiviral activity at <=320 uM determined in a culture of Rhinovirus type 1-A; IA = inactive; assay type: functional, organism-based
CCRF-CEM = assay: Antitumor activity at <=100 uM determined in a 3-5 days culture of CCRF-CEM(human T cell leukemia); NA = no activity was shown; assay type: functional, cell-based; how it was run: as §1
WIL2 [10] = assay: Antitumor activity at <=100 uM determined in a 3-5 days culture of WI-L2 (human B-ltmphoblast); NA = no activity was shown; assay type: functional, cell-based; how it was run: as §1
Human alphaherpesvirus 2 [11] = assay: Antiviral activity at <=320 uM determined in a culture of Herpes simplex virus type 2; IA = inactive; assay type: functional, organism-based
WIL2 [12] = assay: Antitumor activity at <=100 uM determined in a 3-5 days culture of WI-L2 […]; NA = no activity was shown; assay type: functional, cell-based; how it was run: as §1
[13] = Percent of phosphorylated forms of compound at 4 hr after phosphorylation by nucleoside monophosphate kinase; settings: Bos taurus

Structure (SMILES) | Activity (unidentified adenovirus [1]) | Activity (Influenza A virus [2]) | Activity (Enterovirus [3]) | Activity (Human alphaherpesvirus 2 [4]) | Activity (Human respirovirus 3) | Activity (Visna-maedi virus [5]) | Activity (Influenza A virus [6]) | Activity (unidentified adenovirus [7]) | Activity (LoVo) | Activity (L1210) | Activity (Visna-maedi virus [8]) | Activity (Enterovirus [9]) | Activity (CCRF-CEM) | Activity (WIL2 [10]) | Activity (Human alphaherpesvirus 2 [11]) | Activity (WIL2 [12]) | % nucleotide present [13] [%]
NC(=O)c1ncn([C@@H]2O[C@H](CO)[C@@H](O)[C@H]2O)n1 | inactive | inactive | inactive | inactive | inactive | inactive |  |  |  |  |  |  |  |  |  |  | 
Nc1nc(O)c2ncn(C3O[C@H](CP(=O)(O)O)[C@@H](O)[C@H]3O)c2n1 (stereo partly drawn) |  |  |  |  |  |  | inactive | inactive | inactive | inactive | inactive | inactive | inactive | inactive | inactive |  | 
O=P(O)(O)C[C@H]1OC(n2cnc3c(O)ncnc32)[C@H](O)[C@@H]1O (stereo partly drawn) |  |  |  |  |  |  | inactive | inactive | inactive | inactive | inactive | inactive | inactive |  | inactive | inactive | 
Nc1ccn(C2O[C@H](CP(=O)(O)O)[C@@H](O)[C@H]2O)c(=O)n1 (stereo partly drawn) |  |  |  |  |  |  | inactive | inactive | inactive | inactive | inactive | inactive | inactive | inactive | inactive |  | 87
O=c1ccn(C2O[C@H](CP(=O)(O)O)[C@@H](O)[C@H]2O)c(=O)[nH]1 (stereo partly drawn) |  |  |  |  |  |  | inactive | inactive | inactive | inactive | inactive | inactive | inactive | inactive | inactive |  | 
